For orientation: IC50 means the concentration that gives 50% inhibition.

Assay [1] in a line: Displacement of [3H]quinuclidinyl benzilate from muscarinic ACh receptor. In a few lines:
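Porcine brain membranes (500 µg protein; 10 mM K+-phosphate pH 7.0, 1 mM EDTA) incubated with 3H-QNB and alkaloids (0.5 nM–10 mM) for 1 h at 20°; atropine blank for nonspecific binding. Stopped with ice-cold 0.9% NaCl, rapid glass-fiber filtration, three washes, scintillation counting; triplicates. IC50 = concentration displacing 50% of specific binding.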
A general note: Loss of bound radioactivity is the signal in a displacement assay; it reports binding, not function.

A short description of assay [2]: Displacement of [3H]nicotin from nicotinic ACh receptor. In a few lines:
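Porcine brain membranes (sucrose/K+-phosphate pH 7.0/EDTA homogenate, 100,000 g pellet) incubated with 3H-nicotine and alkaloids (0.5 nM–10 mM) for 40 min at 20°; 1 mM nicotine defines nonspecific binding. Rapid filtration on BSA-presoaked glass fiber filters, saline washes, scintillation counting; triplicates. IC50 = concentration displacing 50% of specific binding.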

Consider `O=C1CCC[C@@H]2[C@H]3C[C@@H](CN12)[C@@H]1CCCCN1C3` [LUPANINE], for which the half-maximal inhibitory concentration (IC50) in assay [1] is 114 µM; in assay [2] it was 5 µM.

Take `C=CC[C@H]1NC[C@H]2C[C@@H]1[C@H]1CC(=O)C=CN1C2` [ALBINE]: the IC50 is 33 µM in assay [1] and 193 µM in assay [2].

Take `O=C1CCC[C@@H]2[C@H]3C[C@@H](CN12)[C@@H]1C[C@H](O)CCN1C3`: the half-inhibitory concentration (IC50) in assay [1] worked out at 140 µM; in assay [2] it was 490 µM.

Take `C=CC[C@@H]1NC[C@@H]2C[C@H]1CN1C(=O)CCC[C@H]21` [ANGUSTIFOLINE]: the values for the IC50 in assay [1] and in assay [2] were 25 µM and above 500 µM, respectively.

Turning to `O=c1cccc2n1C[C@H]1C[C@@H]2CN2CCCC[C@H]12` [ANAGYRINE], the IC50 was 132 µM in assay [1] and 2100 µM in assay [2].

Consider `C=CCCN1C[C@H]2C[C@@H](C1)[C@H]1CCCC(=O)N1C2` [TETRAHYDRORHOMBIFOLINE], for which the IC50 in assay [1] turned out to be 129 µM; in assay [2], 310 µM.

Take `O=c1cccc2n1C[C@@H]1CNC[C@H]2C1` [CYTISINICLINE]: the IC50 turned out to be 400 µM in assay [1] and 0.14 µM in assay [2].

Take `C1CCN2C[C@@H]3C[C@@H](CN4CCCC[C@@H]34)[C@H]2C1` [SPARTEINE]: the IC50 was determined as 21 µM in assay [1] and 331 µM in assay [2].

On to `CN1C[C@@H]2C[C@H](C1)c1cccc(=O)n1C2`, for which the concentration for half-maximal inhibition (IC50) in assay [1] was determined as 417 µM; in assay [2] it was 0.05 µM.

With `O=C1[C@H]2C[C@@H](CN3CCCC[C@@H]23)[C@H]2CCCCN12`, the IC50 worked out at 118 µM in assay [1] and 155 µM in assay [2].

`OC[C@@H]1CCCN2CCCC[C@H]12` [LUPININE]: the IC50 in assay [1] is 190 µM; in assay [2], above 500 µM.

With `O=C1C=CN2C[C@@H]3C[C@@H](CN4CCCC[C@@H]34)[C@H]2C1` [MULTIFLORINE], the IC50 in assay [1] was 47 µM; in assay [2] it was above 500 µM.

Regarding `O=C1[C@H](O)CC[C@@H]2[C@H]3C[C@@H](CN12)[C@@H]1CCCCN1C3`, the IC50 in assay [1] was 74 µM; in assay [2] it was 190 µM.

(Values after ChEMBL document CHEMBL1148066, “Binding of quinolizidine alkaloids to nicotinic and muscarinic acetylcholine receptors” (J Nat Prod, 1994).)
